# What was measured:
# [1] = target: T1, Nitric oxide synthase, inducible (Homo sapiens, UniProt P35228); assay: Inhibitory activity against human inducible nitric oxide synthase (iNOS).
# How it was run: (§1)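 Purified human enzymes were used, with iNOS purified from the DLD-1 colorectal adenocarcinoma line. Percent inhibition was measured at three or more inhibitor concentrations and converted to inhibition constants (Ki).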
# Nitric oxide synthase 3 = target: T2, Nitric oxide synthase 3 (Homo sapiens, UniProt P29474); assay: Inhibitory activity against human vascular endothelial nitric oxide synthase.; how it was run: as §1
# T2 sequence (P29474 whole entry): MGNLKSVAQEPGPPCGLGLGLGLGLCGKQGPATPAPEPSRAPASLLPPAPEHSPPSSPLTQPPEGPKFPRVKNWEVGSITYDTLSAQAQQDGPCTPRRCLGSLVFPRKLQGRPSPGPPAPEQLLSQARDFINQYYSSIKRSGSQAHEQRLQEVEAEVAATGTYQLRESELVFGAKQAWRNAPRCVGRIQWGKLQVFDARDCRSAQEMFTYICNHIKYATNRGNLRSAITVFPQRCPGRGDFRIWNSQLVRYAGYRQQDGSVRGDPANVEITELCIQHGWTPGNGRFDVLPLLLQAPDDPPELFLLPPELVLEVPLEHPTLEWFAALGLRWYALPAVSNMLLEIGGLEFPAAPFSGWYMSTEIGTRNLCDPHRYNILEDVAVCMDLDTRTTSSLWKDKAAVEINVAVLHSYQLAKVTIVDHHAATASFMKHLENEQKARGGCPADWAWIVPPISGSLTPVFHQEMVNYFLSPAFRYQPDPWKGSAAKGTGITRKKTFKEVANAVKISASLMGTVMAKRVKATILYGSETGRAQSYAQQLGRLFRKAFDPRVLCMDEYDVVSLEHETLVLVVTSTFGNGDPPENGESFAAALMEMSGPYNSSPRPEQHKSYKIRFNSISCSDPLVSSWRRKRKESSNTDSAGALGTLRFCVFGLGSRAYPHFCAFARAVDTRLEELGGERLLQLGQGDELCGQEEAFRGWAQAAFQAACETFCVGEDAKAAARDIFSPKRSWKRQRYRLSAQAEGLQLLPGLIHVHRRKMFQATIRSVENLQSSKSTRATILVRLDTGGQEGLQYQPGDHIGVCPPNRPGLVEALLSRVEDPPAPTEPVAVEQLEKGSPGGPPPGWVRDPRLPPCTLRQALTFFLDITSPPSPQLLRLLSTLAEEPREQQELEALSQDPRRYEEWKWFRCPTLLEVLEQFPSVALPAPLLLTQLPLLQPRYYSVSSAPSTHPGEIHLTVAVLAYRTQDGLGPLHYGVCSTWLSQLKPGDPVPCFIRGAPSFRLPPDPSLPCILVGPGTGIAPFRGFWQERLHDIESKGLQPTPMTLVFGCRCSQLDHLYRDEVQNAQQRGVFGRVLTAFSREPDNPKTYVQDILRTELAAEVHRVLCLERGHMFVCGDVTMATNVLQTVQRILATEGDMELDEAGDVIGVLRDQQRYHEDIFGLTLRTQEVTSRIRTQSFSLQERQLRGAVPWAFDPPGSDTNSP
# Nitric oxide synthase 1 [2] = target: T3, Nitric oxide synthase 1 (Homo sapiens, UniProt P29475); assay: Inhibitory activity against human neuronal nitric oxide synthase in brain (nNOS).; format: tissue-based
# T3 sequence (P29475 whole entry): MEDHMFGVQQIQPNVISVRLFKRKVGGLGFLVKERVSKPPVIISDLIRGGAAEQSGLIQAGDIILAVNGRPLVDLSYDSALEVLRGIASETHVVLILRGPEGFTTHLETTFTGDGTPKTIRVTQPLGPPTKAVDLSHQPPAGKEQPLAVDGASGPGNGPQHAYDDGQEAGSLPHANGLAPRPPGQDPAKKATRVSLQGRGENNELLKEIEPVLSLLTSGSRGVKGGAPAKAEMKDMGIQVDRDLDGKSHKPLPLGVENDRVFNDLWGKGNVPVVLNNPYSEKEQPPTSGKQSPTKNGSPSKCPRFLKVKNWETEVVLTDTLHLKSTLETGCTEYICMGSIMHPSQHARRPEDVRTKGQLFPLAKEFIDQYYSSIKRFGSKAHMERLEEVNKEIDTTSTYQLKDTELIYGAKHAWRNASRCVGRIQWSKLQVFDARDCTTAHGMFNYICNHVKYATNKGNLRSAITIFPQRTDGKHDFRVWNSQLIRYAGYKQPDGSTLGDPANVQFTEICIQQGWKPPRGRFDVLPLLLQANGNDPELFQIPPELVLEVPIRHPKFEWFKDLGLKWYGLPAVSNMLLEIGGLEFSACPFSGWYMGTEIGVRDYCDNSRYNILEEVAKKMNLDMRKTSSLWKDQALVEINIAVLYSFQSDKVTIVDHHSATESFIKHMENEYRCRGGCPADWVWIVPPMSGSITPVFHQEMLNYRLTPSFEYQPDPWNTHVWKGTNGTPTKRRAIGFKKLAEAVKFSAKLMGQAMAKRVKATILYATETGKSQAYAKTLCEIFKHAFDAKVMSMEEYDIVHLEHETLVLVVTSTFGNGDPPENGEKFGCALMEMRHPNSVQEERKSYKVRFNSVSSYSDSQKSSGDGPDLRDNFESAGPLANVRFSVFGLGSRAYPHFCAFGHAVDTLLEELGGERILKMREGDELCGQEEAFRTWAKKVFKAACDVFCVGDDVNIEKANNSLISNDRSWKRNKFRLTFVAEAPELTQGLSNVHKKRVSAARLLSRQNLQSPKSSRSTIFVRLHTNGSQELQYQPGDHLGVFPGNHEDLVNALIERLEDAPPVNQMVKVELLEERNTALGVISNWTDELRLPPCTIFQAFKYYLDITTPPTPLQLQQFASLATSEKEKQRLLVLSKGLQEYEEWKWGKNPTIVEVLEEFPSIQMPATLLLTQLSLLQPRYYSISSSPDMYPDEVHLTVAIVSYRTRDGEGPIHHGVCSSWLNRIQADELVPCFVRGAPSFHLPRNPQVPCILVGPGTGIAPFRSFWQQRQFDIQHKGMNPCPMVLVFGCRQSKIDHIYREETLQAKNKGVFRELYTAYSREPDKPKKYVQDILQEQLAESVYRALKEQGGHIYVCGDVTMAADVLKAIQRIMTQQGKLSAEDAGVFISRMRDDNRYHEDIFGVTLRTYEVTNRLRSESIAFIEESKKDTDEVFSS
# [3] = target: T4, Nitric oxide synthase 3 (Homo sapiens) (UniProt P29474); assay: Percent inhibition of human Vascular Endothelial nitric oxide synthase at a concentration of 25 uM; conditions: at 25 µM
# T4 sequence (whole entry): T2 sequence (P29474 whole entry)
# [4] = target: T1, Nitric oxide synthase, inducible; assay: Percent inhibition of Human inducible Nitric Oxide Synthase (iNOS) at a concentration of 25 uM; conditions: at 25 µM
# How it was run: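 Human iNOS purified from the DLD-1 colorectal adenocarcinoma cell line. Percent inhibition of the enzyme was measured with test compound present.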
# Nitric oxide synthase 1 [5] = target: T3, Nitric oxide synthase 1; assay: Percent inhibition of human Neuronal nitric oxide synthase in brain (nNOS) at a concentration of 25 uM; format: tissue-based; conditions: at 25 µM
# [6] = Clearance was determined; format: ADME, organism-based; conditions: in vivo
# [7] = Michaelis-Menten constant was determined; format: ADME
# How it was run: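 Human nNOS conversion of L-arginine to L-citrulline was measured over a range of arginine with inhibitor at 0, 150 and 300 nM. Velocities were fitted to V = Vmax[S]/{[S] + Km(1 + [I]/Ki)} to give Km.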
# [8] = The half life was determined; format: ADME
# Nitric oxide synthase 1 [9] = target: T3, Nitric oxide synthase 1; assay: Percent inhibition of human Neuronal nitric oxide synthase at a concentration of 25 uM; conditions: at 25 µM
# T1 sequence (P35228 whole entry): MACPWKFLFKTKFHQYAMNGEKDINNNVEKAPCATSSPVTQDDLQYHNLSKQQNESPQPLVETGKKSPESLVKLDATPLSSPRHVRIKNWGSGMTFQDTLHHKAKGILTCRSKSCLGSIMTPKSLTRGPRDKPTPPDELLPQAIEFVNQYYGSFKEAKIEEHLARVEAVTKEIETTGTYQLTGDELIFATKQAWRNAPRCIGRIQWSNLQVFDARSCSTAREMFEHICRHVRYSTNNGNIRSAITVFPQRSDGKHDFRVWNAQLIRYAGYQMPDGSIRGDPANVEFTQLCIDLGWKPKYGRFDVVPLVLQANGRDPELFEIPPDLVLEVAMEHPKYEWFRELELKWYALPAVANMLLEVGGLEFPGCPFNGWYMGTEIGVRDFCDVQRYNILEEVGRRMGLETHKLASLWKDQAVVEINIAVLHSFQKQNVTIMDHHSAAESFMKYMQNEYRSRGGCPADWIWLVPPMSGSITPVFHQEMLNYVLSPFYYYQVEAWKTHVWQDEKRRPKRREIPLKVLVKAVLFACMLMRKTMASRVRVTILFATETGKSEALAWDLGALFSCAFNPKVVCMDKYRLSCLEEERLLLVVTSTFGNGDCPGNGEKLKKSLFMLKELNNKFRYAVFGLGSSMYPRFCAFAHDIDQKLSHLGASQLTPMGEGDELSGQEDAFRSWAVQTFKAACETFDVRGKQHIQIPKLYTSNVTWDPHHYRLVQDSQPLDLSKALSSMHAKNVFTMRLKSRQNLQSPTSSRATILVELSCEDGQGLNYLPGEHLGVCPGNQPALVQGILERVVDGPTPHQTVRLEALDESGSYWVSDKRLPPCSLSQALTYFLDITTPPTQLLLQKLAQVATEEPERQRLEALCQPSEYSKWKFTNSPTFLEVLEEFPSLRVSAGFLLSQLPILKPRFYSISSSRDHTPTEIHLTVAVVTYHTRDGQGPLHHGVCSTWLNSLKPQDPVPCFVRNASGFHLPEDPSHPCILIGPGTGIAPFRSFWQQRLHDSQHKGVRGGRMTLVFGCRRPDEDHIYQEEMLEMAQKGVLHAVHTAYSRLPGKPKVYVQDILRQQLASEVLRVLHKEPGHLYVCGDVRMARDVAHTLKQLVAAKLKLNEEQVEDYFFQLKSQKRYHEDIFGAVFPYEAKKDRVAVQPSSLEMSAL
Structure (SMILES),Ki [1] [µM],Ki (Nitric oxide synthase 3) [µM],Ki (Nitric oxide synthase 1 [2]) [µM],inhibition [4] [%],other results
CCOC(=O)c1ccc(NC(=N)SCC)cc1,63,,,,
CCSC(=N)Nc1ccc([N+](=O)[O-])cc1,54,9.1,0.66,,
CCSC(=N)Nc1ccccn1,23,17,,,
CC(C)SC(=N)Nc1ccc(C(F)(F)F)cc1,,,29,0,inhibition [3]: 0%
CCSC(=N)Nc1ccccc1,0.87,0.4,0.12,,
CSC(=N)Nc1ccc([N+](=O)[O-])cc1,,17,3.3,0,
CCSC(=N)Nc1ccc(C(F)(F)F)cc1.Cl,37,,,,Clearance [6]: 93.3 mL/min/kg; Km [7]: 2 µM; half-life ([8]; read-out: T1/2 alpha): 4 min; half-life ([8]; read-out: T1/2 beta): 31 min
CCSC(=N)Nc1ccncc1,22,16,0.8,,
CCSC(=N)Nc1ccccc1C(F)(F)F,,18,,,
CSC(=N)Nc1ccc(C(F)(F)F)cc1,,31,4.6,0,

# The next lines start with results.
Ki [1] [µM],Ki (Nitric oxide synthase 3) [µM],Ki (Nitric oxide synthase 1 [2]) [µM],inhibition [4] [%],Structure (SMILES),other results
,,,0,N=C(Nc1ccc(C(F)(F)F)cc1)SCc1ccccc1,inhibition [3]: 0%; inhibition (Nitric oxide synthase 1 [5]): 11%
,,58,0,CCSC(=N)Nc1ccc(C(=O)O)cc1,inhibition [3]: 14%
55,17,0.7,,CCSC(=N)Nc1ccc(OC(F)(F)F)cc1,
,,1.1,,CCSC(=N)Nc1ccccc1C(C)C,
42,2.6,0.57,,CSC(=N)Nc1ccc(Cl)cc1,
23,7,,,CCSC(=N)Nc1cccnc1,
25,,,,CCSC(=N)Nc1ccc(C(C)C)cc1,
,,,0,CCCCSC(=N)Nc1ccc(C(F)(F)F)cc1,inhibition [3]: 0%; inhibition (Nitric oxide synthase 1 [9]): 0%
,,64,4,CCCSC(=N)Nc1ccc(C(F)(F)F)cc1,inhibition [3]: 0%
4.2,0.9,0.14,,CCSC(=N)Nc1ccc(Cl)cc1,

# — ChEMBL document CHEMBL1130064, “Substituted N-phenylisothioureas: potent inhibitors of human nitric oxide synthase with neuronal isoform selectivity” (J Med Chem, 1997)
